Screens deposited in PubChem by several laboratories.
hK5 inh: blocks human kallikrein 5 protease activity | inhibition, % at 5 µM | actives 0.59% (n = 210,000) | recombinant hK5, fluorogenic AMC substrate cleavage | Q9Y337;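 active means inhibition of 40% or more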;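 further: 0% = enzyme controls without compound and 100% = no-enzyme blanks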
FXIIa inh 1536: factor XIIa (human) inhibition; P00748; purified FXIIa, Boc-QGR-AMC fluorogenic substrate, 2 h; inhibition, % at 5 µM; actives 0.3% (n = 220,000); AID 800; in the data active means inhibition above about 40%;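 further: 0% = enzyme with no compound and 100% = blank without enzyme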
Thrombin inh: thrombin (human) inhibition; P00734; alpha-thrombin, Boc-VPR-AMC fluorogenic substrate cleavage; inhibition, % at 5 µM; actives 0.26% (n = 220,000); AID 1046;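 active means inhibition at or above 40%; inactive means inhibition below 40%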;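 further: 0% = enzyme with no compound and 100% = wells without enzyme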
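Material: human alpha-thrombin protein; Also added: Boc-VPR-AMC substrate, 15 µM final; Timing: enzyme reaction carried out at room temperature; Signal: fluorescence, ex 355 nm, em 460 nm; Measure: % inhibition of thrombin; Controls: enzyme without compound as high, wells lacking enzyme as low.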
Furin inhibitor: human furin inhibition; P09958; purified furin, fluorogenic substrate cleavage; inhibition, % at 20 µM or 30 µM; actives 0.061% (n = 220,000); AID 463115; in the data active means inhibition above about 25%
Target sequence (P09958 108-714 limits assumed): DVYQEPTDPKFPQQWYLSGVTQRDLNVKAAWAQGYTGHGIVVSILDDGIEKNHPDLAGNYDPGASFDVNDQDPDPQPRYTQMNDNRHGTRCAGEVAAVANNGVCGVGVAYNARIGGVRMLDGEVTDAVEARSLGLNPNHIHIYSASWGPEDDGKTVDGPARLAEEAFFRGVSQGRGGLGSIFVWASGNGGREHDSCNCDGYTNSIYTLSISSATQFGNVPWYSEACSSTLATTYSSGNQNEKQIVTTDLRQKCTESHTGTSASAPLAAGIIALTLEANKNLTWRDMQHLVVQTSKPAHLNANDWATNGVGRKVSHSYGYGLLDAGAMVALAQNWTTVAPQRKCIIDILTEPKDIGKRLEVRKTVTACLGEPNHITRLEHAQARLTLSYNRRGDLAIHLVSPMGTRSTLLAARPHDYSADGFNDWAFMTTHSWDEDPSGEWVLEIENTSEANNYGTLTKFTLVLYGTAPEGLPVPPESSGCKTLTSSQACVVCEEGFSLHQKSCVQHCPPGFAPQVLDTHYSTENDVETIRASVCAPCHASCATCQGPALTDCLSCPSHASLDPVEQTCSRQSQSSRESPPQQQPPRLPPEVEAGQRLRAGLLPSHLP
Calpain2 inh: calpain II (pig) inhibition; inhibition, % at 16 µM; purified calpain II, fluorogenic peptide substrate, 30 min; actives 0.37% (n = 220,000);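 active means inhibition above about 50%, limit read from the data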
FXIa inh: inhibitors of human coagulation factor XIa; actives 0.14% (n = 220,000); purified FXIa, Boc-Glu-Ala-Arg-AMC fluorogenic substrate; inhibition, % at 5 µM; AID 798;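 active means inhibition of at least 40%; inactive means inhibition below 40%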;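 further: fluorescence of freed AMC excited at 355 nm; 0% = enzyme without compound and 100% = no enzyme blank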
Active calls of the source: *; i = inactive; . = not tested or not shown. The list is not random: actives were taken first. Their share in the collection is about 1.4%.

SMILES	hK5 inh	FXIIa inh 1536	Thrombin inh	Furin inhibitor	Calpain2 inh	FXIa inh
Cc1cc(C)nc(SCc2nnc(SCC(=O)Nc3ccc(Cl)c(C(F)(F)F)c3)o2)n1	4.8	5.2	1.1	-12.6	-5.6	0.2
CCOC(=O)c1sc2ncn(/N=C/c3cccnc3)c(=O)c2c1C	6.9	-2.0	-5.4	-11.3	18.8	-12.1
CC(O)C1CCC2C3CC[C@H]4CC(O)CCC4(C)C3CC3(OCCO3)C12C (some centres undefined)	137.6*	27.2	16.8	-12.1	7.4	9.7
COc1cccc(C2CC(c3ccc(F)cc3)Nc3nc(N)nn32)c1 (centres undefined)	52.6*	12.0	19.5	-7.8	1.1	14.2
COc1ccc(-c2cc(C(=O)Nc3c(C)nn(Cc4ccccc4)c3C)no2)cc1	-3.6	11.8	1.9	-13.8	-21.7	-0.2
CC(O)c1c(-c2ccccc2)nn(C)c1Cl (centres undefined)	0.3	8.1	10.2	-14.8	-8.0	0.3
COc1cc(CNC(C)(C)CO)ccc1OCC(=O)Nc1ccc(Br)cc1	41.7*	8.8	2.8	-19.9	10.3	-6.8
O=C1NN(c2ccc(Cl)c(Cl)c2)C(=O)/C1=C/c1cccc(OC(=O)c2cccs2)c1	5.0	0.0	1.1	5.3	-75.5	2.6
Nc1ccc2c(c1)N=[N+]([O-])c1cc(N)ccc1C2	2.5	7.6	0.2	-13.7	7.5	7.4
CC(C)(C)NC(=O)c1ccc(Sc2ccccc2)c([N+](=O)[O-])c1	9.6	2.4	8.5	-25.9	54.1*	12.1
CCOC(=O)c1c(NC(=O)CSc2ncccn2)sc2c1CCN(Cc1ccccc1)C2	43.2*	5.1	39.2	2.2	45.7	6.3
COc1ccc(CSc2ncn[nH]2)cc1[N+](=O)[O-]	-5.4	7.3	-0.4	-16.0	-4.6	1.5
COc1cc(-c2nnco2)cc(OC)c1OC	38.1	47.4*	-1.8	-4.7	16.9	34.4
Cc1ccc(C)c(N(CC(=O)Nc2cc(Cl)ccc2Oc2ccccc2)S(C)(=O)=O)c1	-1.0	-6.6	-4.9	-22.7	0.0	-5.0
CCN1CCN(CCNC(=O)c2cn(Cc3ccccc3F)nn2)CC1	-8.9	1.6	-1.3	-6.3	-6.5	6.4
CN1C(=O)/C(=C2\SC(=S)N(C(CCC(=O)O)C(=O)O)C2=O)c2ccccc21 (centres undefined)	63.9*	11.0	104.0*	1.8	10.0	12.9
Oc1c(C=C2N=c3ccccc3=N2)sc(=S)n1C1CCCC1	-12.6	11.8	-2.9	-11.3	6.5	6.9
O=c1c2c3c(sc2n(CCN2CCOCC2)c(=O)n1Cc1ccco1)CCCCC3	-10.0	12.6	2.2	-22.4	-53.0	6.2
Cc1ccc(NC2=C(Cl)C(=O)c3ccccc3C2=O)cc1	5.9	0.6	-6.4	8.1	17.9	-7.4
COc1cc(C(=O)NC(=S)N(CCc2ccccc2)CCc2ccccc2)cc(OC)c1OC	-4.9	10.3	1.0	-16.3	1.9	7.3
Cc1c(=O)n(OCc2ccccc2F)c2ccccc2[n+]1[O-]	-14.1	-12.0	-8.3	-15.9	73.4*	-11.2
CCC(C)NC(=O)CNC(=S)N(CCCN1CCOCC1)Cc1cccs1 (centres undefined)	-14.4	-0.8	-9.9	-21.0	-3.5	-8.4
COc1ccc(-n2c3c(cc(C(=O)N4CCC(C)CC4)c2=O)C(=O)CC(C)(C)C3)cc1	-0.9	8.6	-6.2	-20.1	-18.9	1.4
CN(C)S(=O)(=O)c1ccc2c(c1)nc(CCC(=O)NCc1ccc(Cl)cc1)n2C	-2.3	5.7	4.9	-22.1	50.8*	-0.7
NC(=O)c1c(N)sc2c1CCCCC2	3.8	28.1	-3.0	-4.3	-23.2	11.4
SMILES	hK5 inh	FXIIa inh 1536	Thrombin inh	Furin inhibitor	Calpain2 inh	FXIa inh
Cc1ccc2cc(CCNC(=O)C(C)C)c(=O)[nH]c2c1C	16.3	5.0	-7.3	-12.3	6.8	-9.2
O=C1OC(c2cccc([N+](=O)[O-])c2)C2(CCCC2)C(=O)C12CCCCC2 (centres undefined)	15.9	19.5	28.5	-14.4	52.9*	19.1
COc1ccc(OC)c(Cc2nnc(CCC(=O)N3CCCCCC3)o2)c1	-2.6	4.6	10.2	-17.7	-1.0	-5.6
COCCCNC(=O)C1CCC(CNS(=O)(=O)c2ccc(C)cc2)CC1 (centres undefined)	-2.4	0.9	-5.6	-26.0	1.6	-4.0
COc1ccc(C(=O)c2cnc3cc4c(cc3c2C)OCO4)cc1	74.1*	0.3	34.4	-5.7	33.2	9.3
CN(C)C(=O)C(=O)c1c(-c2ccccc2)cc2ccccn12	-18.2	-6.7	10.3	-24.4	53.6*	-16.1
CCn1c(C(=O)Nc2ccsc2C(=O)OC)cc2sc(Cl)cc21	46.5*	-5.0	5.3	-28.3	-11.0	-1.4
CC1(C)CC(=O)C2=C(C1)N(Cc1ccccc1)C(=O)C2(NC(=O)C(C)(C)C)C(F)(F)F (centres undefined)	53.4*	14.5	18.8	-16.4	16.6	14.6
COCCNC(=O)NC(=O)CN1CCCc2ccccc21	3.3	7.2	-1.4	-10.0	64.8*	-0.7
CCOc1ccc(Cn2ccnc2)cc1[N+](=O)[O-]	114.8*	15.4	14.0	-10.0	25.7	10.4
CCCCNC(=O)c1cccc(NC(=O)C(=O)c2ccccc2NC(C)=O)c1	-2.2	6.6	2.5	-4.9	28.8	4.1
COc1ccc(-c2[nH]ncc2-c2ccc3c(c2)OCCO3)c(O)c1	49.3*	8.5	100.7*	-20.0	12.2	9.3
CC(C)Sc1nc(SCC(=O)O)c2c3c(sc2n1)COC(C)(C)C3	-3.0	7.2	-4.1	-2.9	9.5	0.6
C=CCN1C(=O)/C(=C\c2ccco2)C(C(=O)OC)=C1C	-9.9	13.6	10.7	15.1	16.1	16.2
COc1ccc(-c2cc(C(=O)c3c(N)n(C)c(=O)n(C)c3=O)c3ccccc3n2)cc1OC	20.2	42.0*	9.9	-2.6	18.4	39.1
CCCC(=O)Nc1ccc(Cl)c(NC(=S)NC(=O)c2cc3ccccc3o2)c1	-19.4	8.2	5.4	-6.3	52.0*	7.5
COCCn1c(SCc2ccccc2F)nc2ccccc2c1=O	2.8	4.5	-0.7	-16.1	51.0*	5.3
O=C(NCCO)/C(=C\c1ccc(Br)cc1)NC(=O)c1cccs1	-6.0	10.1	-1.9	-17.4	2.3	3.3
CCOC(=O)C(NC(=O)c1ccccc1Cl)(Nc1ccc(C)c(C)c1)C(F)(F)F (centres undefined)	-23.8	8.3	-3.8	-12.1	8.0	4.0
O=C(Nc1ccc(N2CCOCC2)cc1N1CCOCC1)c1ccc([N+](=O)[O-])cc1	-21.8	13.1	1.7	-8.6	-2.3	12.7
O=c1c2c3c(sc2n(CCN2CCCCC2)c(=O)n1Cc1ccco1)CCCCC3	44.5*	25.9	12.2	-13.2	22.6	10.0
Cc1cc(C(=O)OCCO)c(C#N)c(N)n1	-128.2	-16.1	-7.7	-7.2	i	-23.4
C=CCNC(=S)N/N=C/c1cccc([N+](=O)[O-])c1	-0.5	9.1	.	-24.8	63.5*	7.7
COCCNC(=O)C(c1ccc(C)o1)N(C(=O)c1snc(C(N)=O)c1N)c1ccc(C)c(C)c1 (centres undefined)	43.8*	25.5	19.9	-14.8	-91.3	12.1
